CAL PDZ FP-1: untagged CAL PDZ binding inhibitors, primary screen, biochemical, fluorescence polarization, HTS. purified CAL PDZ, TMR-peptide fluorescence polarization, 1 h. hit rate 0.92% among 300,000. AID 602252, 2012. inhibition, % at 24.9 µM;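 active = mean inhibition of at least 30% with at least half of replicates also reaching 30%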
CAL PDZ FP-2: CAL PDZ peptide-binding inhibitors, primary screen, biochemical, fluorescence polarization, Cer-tagged CAL PDZ, HTS. purified CAL PDZ, TMR-peptide fluorescence polarization, 1 h. inhibition, % at 20 µM. hit rate 0.02% among 330,000;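 active = highest replicate inhibition of at least 40%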
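System: tagged CAL PDZ domain. Schedule: 1 h room-temperature incubation prior to read. Signal: fluorescence polarization (mP). Measure: percent inhibition from loss of millipolarization.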
miR122 inh: miR-122 Renilla sensor signal increase in Huh7, primary screen, miR-122 inhibitor project, cell-based, single point, plate reader | Huh7 miR-122 Renilla luciferase sensor, 48 h; neutral wells = 0, positive control = 100 | activation (reporter increase), % at 12.5 µM | hit rate 0.3% among 340,000;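 active = mean replicate activation score at least 90 and every replicate individually at or above 90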;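 also: higher luciferase means less miR-122 activity so hits act as miR-122 inhibitors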
PvdQ acylase: P. aeruginosa PvdQ acylase inhibitors, primary screen, biochemical, fluorescence, plate reader and imaging, single point. purified PvdQ acylase. inhibition, % at 10 µM. hit rate 0.063% among 340,000; in the data active = inhibition above about 30%, passing the limit was not always enough
Numbers stand for hits; . = inactive; / = not tested or not shown; + = active, no number; ! = not active in a repeat. Sampled rows, rich in hits. Any-hit rate of the full collection: about 0.95%.

SMILES	CAL PDZ FP-1	CAL PDZ FP-2	miR122 inh	PvdQ acylase
Cc1ccc(C)c(N(CC(=O)N2CCCC2)S(C)(=O)=O)c1	77	.	.	.
O=C(N/N=C\c1cccc(Cl)c1)c1ccc(Cn2cc(Br)c([N+](=O)[O-])n2)o1	86	.	/	.
COc1ccc(C(=O)C[n+]2cccc(Br)c2)cc1	32.0	.	/	.
O=C(NCc1cccs1)c1ccccc1	.	.	.	.
CCOc1ccccc1CN1CCC(n2nccc2NC(=O)C2CCCC2)CC1	.	112.1	.	.
CCOc1cc(C)c(C(C)C)cc1S(=O)(=O)NCc1ccccn1	/	.	104	.
COc1ccc(Oc2ccc(C(F)(F)F)cc2NC(=O)CC(CC(=O)O)c2ccccc2)cc1 (stereo not given)	.	.	.	.
CCn1c(SCC(=O)N2CCCC(C)C2)nc2c1c(=O)n(C)c(=O)n2C (stereo not given)	+	.	/	.
COc1ccccc1C(=O)Nc1ccc2c(c1)nc(CN1CCCCC1)n2C	70.8	.	.	.
C[C@H]1CN([C@@H](C)CO)C(=O)Cc2cc(NC(=O)CCC(F)(F)F)ccc2O[C@H]1CN(C)C(=O)Nc1ccc2c(c1)OCO2	/	/	.	/
COc1ccccc1NS(=O)(=O)c1cc(NC(=O)COc2ccccc2)ccc1N1CCOCC1	.	.	/	.
CCCc1cc(=O)[nH]c(SCC(=O)N2CCCc3ccccc32)n1	.	.	.	.
CCc1ccccc1NC(=O)c1cnn(-c2ccccc2)c1C	75	/	.	.
CC(NS(=O)(=O)c1ccc(Cl)c(Cl)c1)C(=O)OCC(=O)Nc1ccc2c(c1)OCO2 (stereo not given)	.	70.3	.	.
C[C@@H]1CN([C@H](C)CO)C(=O)CCCn2cc(nn2)CO[C@H]1CN(C)C(=O)Nc1cccc(Oc2ccccn2)c1	/	/	.	/
CCCN(Cc1nnc(-c2ccccc2Cl)o1)C(=O)c1cc2ccccc2o1	.	.	/	.
COc1cc(NS(=O)(=O)c2ccc(NC(=S)Nc3ccccc3)cc2)nc(OC)n1	.	110.8	.	.
C[C@@H]1CN([C@H](C)CO)C(=O)c2cccc(NS(=O)(=O)c3ccc(Cl)cc3)c2O[C@H]1CN(C)Cc1ccc(C(=O)O)cc1	/	/	.	/
c1ccc(CN2CCCC3(CCCN(Cc4nc(COc5ccccc5)no4)C3)C2)cc1 (stereo not given)	51.9	.	/	.
CCCCc1ncc(CN2CCC(n3nccc3NC(=O)c3ccccc3OC)CC2)[nH]1	111.2	.	.	.
Cc1ccc(S(=O)(=O)Nc2ccc3cn[nH]c3c2)c(C)c1	.	.	/	.
CC(=O)NC1C(OCc2ccccc2)OC(CO)C(OC(C)=O)C1OC(C)=O (stereo not given)	46	.	.	.
CCNc1ccc(C(=O)NN=C2CCCC2)cc1[N+](=O)[O-]	32	.	/	.
CC1CC(C)CN(CCCNC(=O)C2CCCN(c3ncnc4c3nc3n4CCCCC3)C2)C1 (stereo not given)	.	.	.	.
c1ccc(-c2csc3nnc(SCc4ccc5c(c4)OCO5)n23)cc1	.	.	.	.
SMILES	CAL PDZ FP-1	CAL PDZ FP-2	miR122 inh	PvdQ acylase
O=[N+]([O-])c1ccc2c(c1)Cc1cc(F)ccc1-2	/	.	.	87
COc1ccc(CCNC(=O)c2cccc(S(=O)(=O)N3CCc4ccccc4C3)c2)cc1	.	.	.	43.9
S=C(NCc1ccccc1)NCc1ccccc1	.	.	/	.
CCc1nc2oc3ccccc3c(=O)c2c(=O)n1-c1ccc(C)cc1	/	/	.	/
COC(=O)C1(C(F)(F)F)N=C(N(C)C)OC(N(C)C)=N1	42.4	.	.	.
COc1ccc(NC(=O)Nc2ccc(C(C)C)cc2)cc1	.	.	/	.
O=C(OCC(=O)N1CCC(Cc2ccccc2)CC1)c1ccc(O)cc1	/	/	.	/
CCC1=Nc2cc(C(=O)NCCN3CCOCC3)ccc2Sc2ccc(C)cc21	.	.	.	.
Cc1ccc2c(CN3CCCc4ccccc43)cc(=O)oc2c1C	49	/	147	.
CN1C(=O)/C(=C/c2ccc(OC(=O)c3ccco3)cc2)SC1=S	+	.	.	.
O=C(OCc1ccccc1)N1CCCC1/C=C/CN1CCOCC1 (stereo not given)	.	.	.	.
COc1ccc(NC(=O)Nc2ccc3c(c2)CC(=O)N([C@H](C)CO)C[C@H](C)[C@@H](CN(C)C(=O)Nc2ccc(C(F)(F)F)cc2)O3)cc1	/	/	.	/
CCN1[C@H](C(=O)NCc2ccccn2)[C@@H](CO)[C@@H]2Cn3c(ccc(C4=CCCC4)c3=O)[C@@H]21	/	/	.	/
COCCOC(=O)c1c(C)nc(SCC(=O)Nc2cccc3ccccc23)c(C#N)c1-c1ccco1	.	.	.	.
Cc1ccc(C2CN(C)C3(C(=O)Nc4ccccc43)C23COc2ccccc2C3=O)cc1 (stereo not given)	.	.	295	.
Cc1ccc2[nH]c3c(c2c1)CN(C(=O)CN1CCCc2ccccc21)CC3	58.4	.	.	.
CCSc1nnc(NC(=O)c2ccco2)s1	.	.	.	.
COc1ccc(-c2cc(C(=O)NCc3ccco3)c3ccccc3n2)cc1OC	68.6	.	.	.
CC(=O)c1c(C)[nH]c(C(=O)Nc2ccc(C)c(S(=O)(=O)N(C)C)c2)c1C	.	.	.	.
O=C1CCCN1CC(O)CS(=O)(=O)Cc1ccccc1 (stereo not given)	46.0	/	/	.
CCOc1ccc(-n2c(C)c(C(C)=O)c3cc(OCC(N)=O)ccc32)cc1	.	.	/	.
Cc1cc(S(=O)(=O)NCc2ccco2)c(C)cc1Cl	.	.	.	.
Cc1ccc(Cn2c(NS(=O)(=O)c3ccccc3)nc3ccccc32)cc1	.	.	106	.
Cc1ccc(S(=O)(=O)Nc2ccc3c(c2)nc(CCN2CCOCC2)n3C)cc1	32.2	.	.	.
COc1cc(/C=C/c2ccc3cccc(O)c3n2)ccc1O	.	.	/	.
SMILES	CAL PDZ FP-1	CAL PDZ FP-2	miR122 inh	PvdQ acylase
O=S1(=O)N[C@@H](CC2=CCCCC2)C2CCCCC2O1 (stereo not given in full)	.	.	.	.
CC(C)(C)NS(=O)(=O)c1ccc(CCC(=O)Nc2ccc3c(c2)OCCO3)cc1	.	.	.	.
Cc1sc2ncnc(N3CCC(C(=O)NNC(=O)c4ccccc4Cl)CC3)c2c1C	37.0	.	.	.
O=C1NC(=O)/C(=C\c2ccc(O)cc2O)S1	51.8	.	/	.
CC(=O)c1c(C)[nH]c(C(=O)Nc2ccc(C)c(S(=O)(=O)Nc3ccc(C)cc3C)c2)c1C	.	.	166.0	.
O=C(C[n+]1cccc(Br)c1)c1ccccc1	.	.	.	.
O=S(=O)(c1ccccc1)N1CCN(CCc2ccccc2)CC1	69	.	.	.
CC(C)(C)C(=O)O/N=C(\N)Cc1ccc(-c2csnn2)cc1	61.2	.	.	.
COc1cc(NS(=O)(=O)c2ccc3c(c2)NC(=O)CO3)cc(OC)c1	.	.	.	.
O=S(=O)(NCCc1ccccc1)c1cccc(S(=O)(=O)N2CCOCC2)c1	/	.	150	.
